This is an account of results in ChEMBL document CHEMBL1649070, “Virtual screening identification of nonfolate compounds, including a CNS drug, as antiparasitic agents inhibiting pteridine reductase” (J Med Chem, 2011).

Data set [1] has as its target T1, Pteridine reductase 1 (Leishmania major) (UniProt Q01782).
T1 sequence (whole entry): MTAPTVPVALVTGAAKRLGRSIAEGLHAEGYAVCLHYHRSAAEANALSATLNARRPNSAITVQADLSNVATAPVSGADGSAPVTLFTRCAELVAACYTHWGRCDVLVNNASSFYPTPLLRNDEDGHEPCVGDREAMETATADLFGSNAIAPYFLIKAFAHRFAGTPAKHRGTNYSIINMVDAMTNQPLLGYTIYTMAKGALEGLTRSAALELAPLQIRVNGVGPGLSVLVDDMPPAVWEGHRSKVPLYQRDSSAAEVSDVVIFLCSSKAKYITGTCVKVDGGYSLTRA
Briefly: Inhibition of Leishmania major PTR1 at 5 uM. Put shortly: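 Compounds dissolved in DMSO and screened at a single 5 μM concentration; DMSO kept below 1%. Measurements run in triplicate.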

For data set [2], the system named is Leishmania major. Description: Antileishmanial activity against Leishmania major MHOM/SU/73/5-ASKH assessed as growth at 50 ug/ml by Alamar blue assay. The format is functional. Put shortly: (§1)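 Promastigotes grown in SDM-79, pH 7.3, with 15% heat-inactivated FCS at 28 C in 5% CO2, then seeded at 1 × 10^6 parasites/mL. Each compound tested alone at 50 μg/mL in duplicate as a control for the combination experiments; DMSO below 1% final. After 72 h at 28 C, Alamar Blue added for 4 h; fluorescence read at ex 530 / em 590 nm. Growth expressed as percentage of untreated cultures.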

A short description of data set [3]: Cytotoxicity against human MRC5 cells after 72 hrs by Alamar blue assay. The note with it: read-out: ED50. The format is cell-based.
Data set [4] is described as follows: Lipophilicity, log D of the compound in octanol buffer at pH 7.4. The format is physicochemical.
Data set [5] is described as follows: Solubility of the compound at pH 7.4. In kind it is physicochemical. As to conditions: buffer.
The test system of data set [6] is Leishmania major. Briefly: Antileishmanial activity against Leishmania major MHOM/SU/73/5-ASKH assessed as growth at 50 ug/ml by Alamar blue assay in presence of pyrimethamine; 5-(4-chlorophenyl)-6-ethylpyrimidine-2,4-diamine DHFR inhibitor; values are per cent of control.
The test system of data set [7] is Leishmania mexicana. Description: Antileishmanial activity against Leishmania mexicana MHOM/BZ/84/BEL46 assessed as growth at 50 ug/ml by Alamar blue assay. In kind it is functional. Put shortly:
as §1

The subject of data set [8] is Leishmania mexicana. Briefly: Antileishmanial activity against Leishmania mexicana MHOM/BZ/84/BEL46 assessed as growth at 50 ug/ml by Alamar blue assay in presence of pyrimethamine; 5-(4-chlorophenyl)-6-ethylpyrimidine-2,4-diamine DHFR inhibitor; values are per cent of control.
Data set [9] has as its target Bifunctional dihydrofolate reductase-thymidylate synthase (Leishmania major) (UniProt P07382). Description: Inhibition of Leishmania major DHFR at 50 uM. Put shortly: (§2)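 NADPH oxidation followed at 340 nm. Compounds in DMSO, screened at a single concentration between 25 μM and 1 mM. Measurements run in triplicate.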
Data set [10] addresses T2, Dihydrofolate reductase (Homo sapiens) (UniProt P00374).
T2 sequence (whole entry): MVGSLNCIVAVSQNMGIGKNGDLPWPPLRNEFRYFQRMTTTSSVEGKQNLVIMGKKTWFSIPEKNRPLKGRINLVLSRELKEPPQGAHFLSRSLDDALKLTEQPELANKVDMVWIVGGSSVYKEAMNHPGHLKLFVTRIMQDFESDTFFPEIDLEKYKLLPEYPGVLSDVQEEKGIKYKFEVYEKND
Description: Inhibition of human DHFR at 50 uM. Put shortly: as §2

Data set [11] concerns the target Bifunctional dihydrofolate reductase-thymidylate synthase (Leishmania major) (UniProt P07382). Description: Inhibition of Leishmania major DHFR at 1 mM. Put shortly:
as §2

Data set [12] relates to Leishmania mexicana. Description: Antileishmanial activity against Leishmania mexicana MHOM/BZ/84/BEL46 assessed as growth by Alamar blue assay. In kind it is functional. As to conditions: read-out: ED50 (the source's name). Put shortly:
(§3)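 Promastigotes cultured in SDM-79, pH 7.3, with 15% heat-inactivated FCS at 28 C under 5% CO2, then seeded at 1 × 10^6 parasites/mL. DMSO dilutions in medium tested from 100 μg/mL downward, DMSO <1% final. After 72 h at 28 C, Alamar Blue added for 4 h; fluorescence at ex 530 / em 590 nm. Untreated cultures set as 100%. ED50 by linear interpolation; three independent experiments, each in duplicate.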

Data set [13] addresses T2, Dihydrofolate reductase (Homo sapiens). Briefly: Inhibition of human DHFR at 25 uM. Put shortly:
as §2

Data set [14] concerns the target Bifunctional dihydrofolate reductase-thymidylate synthase (Leishmania major) (UniProt P07382). Description: Inhibition of Leishmania major DHFR at 25 uM. Put shortly: as §2
Data set [15] addresses T2, Dihydrofolate reductase (Homo sapiens). Briefly: Inhibition of human DHFR at 1 mM. Put shortly:
as §2

Data set [16] has the same target. Briefly: Inhibition of human DHFR at 100 uM. Put shortly:
as §2

The nature of data set [17]: Cytotoxicity against human MRC5 cells at 100 ug/ml after 72 hrs by Alamar blue assay. In kind it is cell-based. The note with it: at 100 µg/mL, read-out: INH.
The subject of data set [18] is Leishmania major. Description: Antileishmanial activity against Leishmania major MHOM/SU/73/5-ASKH assessed as growth by Alamar blue assay. In kind it is functional. The note with it: read-out: ED50 (the source's name). Put shortly:
as §3

Each structure is given as a SMILES string. Values after ≈ are worked out from the molar mass of the structure shown. Active and inactive are the calls of the source. No cut-off for these calls is given here.

Bifunctional dihydrofolate reductase-thymidylate synthase (Leishmania major), sequence (P07382 whole entry, looked up): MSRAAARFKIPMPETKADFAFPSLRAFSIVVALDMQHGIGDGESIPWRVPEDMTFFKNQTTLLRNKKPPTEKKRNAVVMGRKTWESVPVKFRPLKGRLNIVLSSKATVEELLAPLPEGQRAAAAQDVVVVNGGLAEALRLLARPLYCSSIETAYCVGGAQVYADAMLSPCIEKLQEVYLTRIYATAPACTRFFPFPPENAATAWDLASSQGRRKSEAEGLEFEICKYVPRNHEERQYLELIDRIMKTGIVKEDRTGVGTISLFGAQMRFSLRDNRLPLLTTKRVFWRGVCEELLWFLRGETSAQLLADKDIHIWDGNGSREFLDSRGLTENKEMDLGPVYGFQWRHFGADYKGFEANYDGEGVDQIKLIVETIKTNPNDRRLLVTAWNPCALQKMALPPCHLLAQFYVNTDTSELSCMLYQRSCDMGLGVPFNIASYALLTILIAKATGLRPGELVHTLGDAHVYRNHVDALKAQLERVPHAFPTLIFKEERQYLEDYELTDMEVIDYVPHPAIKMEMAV

In the case of `Nc1nnc(CCC(=O)c2cccs2)s1`, the inhibition result in data set [1] was “inactive”. Besides, the growth, % of control at 50 µg/mL was 85.1% in the data set on Leishmania major [2], 17.5% with Leishmania major [6], 96.9% with Leishmania mexicana [7] and 27.3% with Leishmania mexicana [8]. Further, in [3], the CC50 at 72 h was 34.4 µg/mL (≈ 144 µM). Further, in data set [4], the logD stood at 1.11. The solubility in data set [5] is 1200 µM (≈ 287 µg/mL).
For `Nc1nnc(-c2ccc3[nH]nnc3c2)s1`, the inhibition entry in data set [1], in data set [9] and in data set [10] was “inactive” each time. The growth, % of control at 50 µg/mL in the data set with Leishmania major [2] came to 83.5%; in the data set with Leishmania major [6], 40.9%; in the data set with Leishmania mexicana [7], 112%; in the data set on Leishmania mexicana [8], 18.2%.
`Nc1nc2ccc(OC(F)(F)F)cc2s1` [RILUZOLE]: the inhibition entry in [11] is “inactive”. The growth, % of control at 50 µg/mL is 102% with Leishmania major [2], 22.9% in the data set with Leishmania major [6], 21.5% in the data set on Leishmania mexicana [7] and 15.1% in the data set on Leishmania mexicana [8]. The EC50 with Leishmania mexicana [12] stood at 30.8 µg/mL (≈ 132 µM). Moreover, the CC50 at 72 h in data set [3] stood at 27.9 µg/mL (≈ 119 µM).
Turning to `Nc1nc2ccc([N+](=O)[O-])cc2s1`, the inhibition entry in data set [13] and in [14] was “inactive” throughout.
Consider `Nc1nncs1`, for which, in [15], the inhibition entry was “inactive”.
As to `Cn1ncc2cc(N)ccc21`, the inhibition entry in [9] and in data set [16] was “inactive” throughout.
Take `Nc1nnc(-c2cc(=O)c3ccccc3o2)s1`: the inhibition result in [1] and in data set [10] was “inactive” in each case. Moreover, the growth, % of control at 50 µg/mL in the data set with Leishmania major [2] came out at 76%; in the data set with Leishmania major [6] it was 14.6%; in the data set with Leishmania mexicana [7], 132%; in the data set on Leishmania mexicana [8], 35.1%. Also, the CC50 at 72 h in [3] is 43 µg/mL (≈ 175 µM). Besides, the log distribution coefficient (logD) in [4] is 1.4. In addition, the solubility in [5] was 730 µM (≈ 179 µg/mL).
Consider `Nc1nnc(-c2cnccc2N)s1`, for which the inhibition result in data set [1], in data set [9] and in data set [10] was “inactive” in each case. The growth, % of control at 50 µg/mL with Leishmania major [2] was 106%; in the data set with Leishmania major [6], 38%; in the data set on Leishmania mexicana [7], 112%; in the data set on Leishmania mexicana [8], 15.6%. This compound also came in with a logD in [4] of 1.44. The compound also displayed a solubility in [5] of 1700 µM (≈ 328 µg/mL). Moreover, in data set [17], the cytotoxicity at 72 h, 100 ug/ml came out at 10%.
In the case of `O=C(CCCl)Nc1nnc(CCCl)s1`, the inhibition entry in [1] and in data set [9] was “inactive” each time. For the same compound, the growth, % of control at 50 µg/mL worked out at 7.1% in the data set on Leishmania major [2], 4.1% with Leishmania major [6], 4.7% in the data set with Leishmania mexicana [7] and 3.5% in the data set on Leishmania mexicana [8]. Besides, the EC50 with Leishmania mexicana [12] was found to be 10.1 µg/mL (≈ 39.7 µM); in the data set with Leishmania major [18], 22.1 µg/mL (≈ 87 µM). Moreover, the CC50 at 72 h in [3] stood at 4.18 µg/mL (≈ 16.4 µM).
